Here are results for four compounds from paper PMC12594766 (Nature Communications, 2025).

The test system of one data set is S. aureus USA300 (MRSA). As to the kind of experiment: MIC against multidrug-resistant strain. It is filed as cell-based. Particulars: Staphylococcus aureus. The method, boiled down:
(§1)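 Broth microdilution in non-cation-adjusted Mueller-Hinton broth. Bacteria were subcultured to OD 0.2–0.3 (about 10^8 CFU/mL), then diluted to about 10^5 CFU/mL final. Test compound stock was in DI water. Twofold dilutions gave 512 to 1 µg/mL final. Plates were incubated 18-20 h at 37 °C and read at OD600.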

The test system of another data set is S. aureus USA300 (LAC). Description: MIC against multidrug-resistant strain. The data set is classed as cell-based. Particulars: Staphylococcus aureus. The method, boiled down:
as §1

In the next data set the test system is S. aureus BAA39 (MRSA). Description: MIC against multidrug-resistant strain. Particulars: Staphylococcus aureus. It is filed as cell-based. The method, boiled down:
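Broth microdilution in non-cation-adjusted Mueller-Hinton broth. Bacteria were subcultured to OD 0.2–0.3 (about 10^8 CFU/mL) and diluted to give about 10^5 CFU/mL in wells. The test compound stock was in DI water, serially diluted twofold to final 512–1 µg/mL. Plates were incubated at 37 °C for 18–20 h and read at OD600.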

The test system of data set [1] is K. pneumoniae KPNR. As to the kind of experiment: MIC against multidrug-resistant strain. It is filed as cell-based. Particulars: Klebsiella pneumoniae.
The test system of data set [2] is P. aeruginosa PAO1. Description: Resistance frequency determination. It is filed as cell-based. Particulars: 10× MIC.
The test system of data set [3] is P. aeruginosa BAA-2797. As to the kind of experiment: Murine systemic. The data set is classed as in vivo, balb/c mice. Particulars: P. aeruginosa BAA-2797 peritonitis; single dose 10 mg/kg i.p. at 2 h; n = 6. The method, boiled down:
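Female BALB/c mice, 7–8 weeks, were infected i.p. with P. aeruginosa BAA-2797 (10^6 CFU/mL) in PBS containing 5% mucin. At 2 h post-infection they received a single i.p. dose of PBS, test compound (10 mg/kg) or imipenem (10 mg/kg), n = 6. Survival was monitored for up to 7 days.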

The test system of data set [4] is P. aeruginosa BAA-2797. Description: Murine neutropenic thigh infection model. The data set is classed as in vivo, balb/c mice. The settings on record: 2 doses of 15 mg/kg s.c. at 2, 6 h, 26 h. The method, boiled down: (§2)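 Infection was intramuscular into the right thigh: P. aeruginosa BAA-2797 at 10^5, K. pneumoniae KPNR at 10^6, or MRSA at 10^5 CFU/mL. PBS, test compound or imipenem was given s.c. at 15 mg/kg at 2 and 6 h (n = 6). Thighs were homogenised at 26 h for CFU.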

Data set [5] concerns K. pneumoniae KPNR. As to the kind of experiment: Murine neutropenic thigh infection model. Particulars: 2 doses of 15 mg/kg s.c. at 2, 6 h, 26 h. The data set is classed as in vivo, balb/c mice. An outline of the steps: as §2
The test system of data set [6] is P. aeruginosa PAO1. Description: Murine lung infection model. The data set is classed as in vivo, balb/c mice. Particulars: 10 mg/kg intranasal at 2, 8, 26 h. The method, boiled down: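 Infection was intranasal with P. aeruginosa PAO1 (10^4 CFU/mL inoculum). PBS, test compound or imipenem was given intranasally at 10 mg/kg at 2, 8 and 26 h post-infection (n = 6). Lungs were homogenised at 38 h for CFU. Survival was followed for up to 7 days.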

The conditions of data set [7]: conventional antibiotics, literature values; cited from earlier work.
For the next data set, the system named is MRSA. As to the kind of experiment: Murine neutropenic thigh infection model. The data set is classed as in vivo, balb/c mice. Particulars: 2 doses of 15 mg/kg s.c. at 2, 6 h, 26 h. An outline of the steps:
as §2

Structures are written as SMILES. In brackets after ≈: the same amount, converted by molar mass. Where only a bound is given, the exact number is not on record here.

For the compound `O=C(O)c1cn(C2CC2)c2cc(N3CCNCC3)c(F)cc2c1=O` [CIP, ciprofloxacin], the MIC (in general, the lowest concentration found to suppress growth) is under 1 µg/mL against S. aureus USA300 (MRSA), 8 µg/mL (≈ 24.1 µM) in the data set with S. aureus USA300 (LAC) and 4 µg/mL (≈ 12.1 µM) against S. aureus BAA39 (MRSA).
With `C[C@@H](O)[C@H]1C(=O)N2C(C(=O)O)=C(SCCN=CN)C[C@H]12` [IMP, imipenem], the MIC in the data set on S. aureus USA300 (MRSA) is under 1 µg/mL; in the data set on S. aureus USA300 (LAC), under 1 µg/mL; against S. aureus BAA39 (MRSA), under 1 µg/mL; against K. pneumoniae KPNR [1], 4 µg/mL (≈ 13.4 µM). In addition, in the data set with P. aeruginosa PAO1 [2], the “selection of resistant escape mutants” value was “resistant strains developed”. The “survival (mice rescued)” value with P. aeruginosa BAA-2797 [3] was “succumbed to the infection”; with P. aeruginosa PAO1 [6] (P. aeruginosa PAO1 lung infection, n = 6), 5 out of 6. Also, the “CFU reduction in thigh vs PBS (-)” value in the data set on P. aeruginosa BAA-2797 [4] is 0.1 log10; in the data set with K. pneumoniae KPNR [5] it was 1.4 log10. Also, in the data set with P. aeruginosa PAO1 [6] (P. aeruginosa PAO1, 38 h), the “reduction of bacterial burden in lung tissues” value came to 4.7 log10. For the same compound, the “half-life (T1/2)” value in [7] was 12 min.
As to `CN[C@H](CC(C)C)C(=O)N[C@H]1C(=O)N[C@@H](CC(N)=O)C(=O)N[C@H]2C(=O)N[C@H]3C(=O)N[C@H](C(=O)N[C@H](C(=O)O)c4cc(O)cc(O)c4-c4cc3ccc4O)[C@H](O)c3ccc(c(Cl)c3)Oc3cc2cc(c3O[C@@H]2O[C@H](CO)[C@@H](O)[C@H](O)[C@H]2O[C@H]2C[C@](C)(N)[C@H](O)[C@H](C)O2)Oc2ccc(cc2Cl)[C@H]1O` [VAN, vancomycin], the MIC was under 1 µg/mL against S. aureus USA300 (MRSA), under 1 µg/mL against S. aureus USA300 (LAC) and 1 µg/mL (≈ 0.69 µM) in the data set on S. aureus BAA39 (MRSA). Also, the “CFU reduction in thigh vs PBS (-)” value in the data set on MRSA is 2.3 log10.
`C[C@@H](O)[C@H]1C(=O)N2C(C(=O)O)=C(S[C@@H]3CN[C@H](C(=O)N(C)C)C3)[C@H](C)[C@H]12` [meropenem]: in data set [7], the “half-life (T1/2)” value is on record as 6 min.
